Reference: ChEMBL document CHEMBL2331329, “Synthesis and biological evaluation of 2-(alkoxycarbonyl)-3-anilinobenzo[b]thiophenes and thieno[2,3-b]pyridines as new potent anticancer agents” (J Med Chem, 2013)
Calls of active or inactive are those of the source. The calls are words filed in the database; no cut-off is given here.

Columns and labels:
HeLa [1] = experiment: Induction of apoptosis in human HeLa cells assessed as phosphorylated Mcl-1 at 10 nM after 48 hrs by Western Blot analysis; assay type: functional, cell-based
Outline: (§1)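 HeLa cells exposed to 10 or 100 nM for 24 or 48 h, washed in ice-cold PBS, lysed on ice 30 min, spun at 15000g at 4 °C. 20 μg protein run on 7.5–15% SDS–PAGE, blotted to PVDF, blocked overnight at 4 °C. Primary antibodies 2 h at room temperature, peroxidase secondary 60 min, ECL detection, β-actin reprobe as loading control.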

Jurkat [2] = experiment: Cell cycle arrest in human Jurkat cells assessed as accumulation at G2/M phase after 24 hrs by propidium iodide staining-based flow cytometry; assay type: functional
Outline: (§2)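 Jurkat, HT-29 and HeLa cells in exponential growth (5 × 10^5 cells) treated 24 h at a range of concentrations. Fixed in ice-cold 70% ethanol, lysed with buffer containing RNase A and 0.1% Triton X-100, stained with propidium iodide. DNA content read by flow cytometry and the percentage of cells per cycle phase derived from DNA histograms.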

HeLa [3] = experiment: Induction of apoptosis in human HeLa cells assessed as Mcl-1 phosphorylation at 10 to 100 nM after 24 hrs by Western Blot analysis; assay type: functional, cell-based; outline: as §1
[4] = Cytotoxicity against human LoVo/DX cells after 72 hrs by MTT assay; assay type: functional, cell-based
Outline: (§3)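 MTT viability test: 8 × 10^3 cells per well settled 18 h at 37 °C, 5% CO2, then given fresh medium with compound (from 10 mM DMSO stocks, final DMSO ≤0.25%) for 72 h. […] CEMVbl-100 is a vinblastine-selected P-gp line; LoVoDoxo is grown in Ham's F12 with 0.1 μg/mL doxorubicin. Resistance index = resistant IC50/parental IC50.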

HeLa [5] = experiment: Induction of apoptosis in human HeLa cells assessed as mitochondrial membrane depolarization at 10 to 100 nM by JC-1 staining; assay type: functional, cell-based; conditions: TDE = time-dependent effect
Outline: (§4)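 HeLa cells treated 24 or 48 h, then stained with the potentiometric dye JC-1. Proportion of cells with depolarised mitochondria read by flow cytometry. Mean ± SEM of three independent experiments.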

PBL [6] = experiment: Cytotoxicity against human PHA-stimulated PBL cells after 72 hrs by MTT assay; assay type: cell-based
Outline: (§5)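 Peripheral blood lymphocytes from healthy donors isolated on a Lymphoprep gradient and rested overnight in RPMI-1640 with 10% FBS. Nonadherent cells at 5 × 10^5 cells/mL, with 2.5 μg/mL PHA for proliferating cultures or without it for resting ones. Compound exposure 72 h, viability by MTT. Mean ± SEM of three experiments.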

Jurkat [7] = experiment: Cell cycle arrest in human Jurkat cells assessed as accumulation at G2/M phase at >20 nM after 24 hrs by propidium iodide staining-based flow cytometry; assay type: functional; outline: as §2
CCRF-CEM = experiment: Cytotoxicity against human CEM cells after 72 hrs by MTT assay; assay type: functional, cell-based; outline: as §3
HeLa [8] = experiment: Induction of apoptosis in human HeLa cells assessed as ROS production at 10 to 100 nM after 24 to 48 hrs by H2-DCFDA staining-based flow cytometry relative to control; assay type: functional, cell-based
Outline: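 HeLa cells treated 24 or 48 h, then stained with H2-DCFDA or hydroethidine. ROS read by flow cytometry against untreated control. Mean ± SEM of three independent experiments.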

HeLa [9] = experiment: Cell cycle arrest in human HeLa cells assessed as increase in activated cdc25 level at 10 to 100 nM after 24 to 48 hrs by Western Blot analysis; assay type: functional, cell-based; outline: as §1
Bos taurus = species on record: Bos taurus; experiment: Displacement of [3H]colchicine from bovine brain tubulin at 5 uM after 20 mins by turbidimetric analysis
[10] = Selectivity ratio of IC50 for human Jurkat cells to IC50 for human PHA-stimulated PBL cells; assay type: ADME, cell-based; conditions: Jurkat cells and PHA-stimulated PBL cells, read-out: Ratio IC50
[11] = Cytotoxicity against mouse BNL 1ME A.7R.1 cells; assay type: functional, cell-based
HeLa [12] = experiment: Induction of apoptosis in human HeLa cells assessed as mitochondrial membrane depolarization after 24 to 48 hrs by JC-1 staining; assay type: functional, cell-based; outline: as §4
HT-29 [13] = experiment: Cell cycle arrest in human HT-29 cells assessed as accumulation at G2/M phase at 20 nM after 24 hrs by propidium iodide staining-based flow cytometry; assay type: functional; outline: as §2
HeLa [14] = experiment: Induction of apoptosis in human HeLa cells assessed as Bcl-XL phosphorylation at 10 to 100 nM after 24 to 48 hrs by Western Blot analysis; assay type: functional, cell-based; outline: as §1
[15] = Inhibition of bovine brain tubulin polymerization after 20 mins by turbidimetric analysis; design: species or system Bos taurus
Outline: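 Bovine brain tubulin (10 μM) preincubated with varying compound concentrations in glutamate buffer at 30 °C, chilled to 0 °C, 0.4 mM GTP added, then warmed to 30 °C in a recording spectrophotometer.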

HeLa [16] = experiment: Induction of apoptosis in human HeLa cells assessed as caspase-9 cleavage at 10 to 100 nM after 24 to 48 hrs by Western Blot analysis; assay type: functional, cell-based; outline: as §1
HeLa [17] = experiment: Cell cycle arrest in human HeLa cells assessed as accumulation at G2/M phase at >20 nM after 24 hrs by propidium iodide staining-based flow cytometry; assay type: functional; outline: as §2
HT-29 [18] = experiment: Cell cycle arrest in human HT-29 cells assessed as accumulation at G2/M phase after 24 hrs by propidium iodide staining-based flow cytometry; assay type: functional; outline: as §2
HT-29 [19] = experiment: Cell cycle arrest in human HT-29 cells assessed as accumulation at G2/M phase at >20 nM after 24 hrs by propidium iodide staining-based flow cytometry; assay type: functional; outline: as §2
HeLa [20] = experiment: Cell cycle arrest in human HeLa cells assessed as accumulation at G2/M phase at 20 nM after 24 hrs by propidium iodide staining-based flow cytometry; assay type: functional; outline: as §2
Jurkat [21] = experiment: Cell cycle arrest in human Jurkat cells assessed as accumulation at G2/M phase at 20 nM after 24 hrs by propidium iodide staining-based flow cytometry; assay type: functional; outline: as §2
HT-29 [22] = experiment: Ratio of Combretastatin A-4 IC50 to compound IC50 for human HT-29 cells; assay type: functional
HeLa [23] = experiment: Ratio of Combretastatin A-4 IC50 to compound IC50 for human HeLa cells; assay type: functional
[24] = Cytotoxicity against human A549-T12 cells after 72 hrs by MTT assay; assay type: functional, cell-based; conditions: A549, 72 h
Outline: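 Mean ± SE of at least three independent experiments. Resistance ratio = IC50 in resistant line/IC50 in nonresistant line.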

HeLa [25] = experiment: Cytotoxicity against human HeLa cells after 72 hrs by MTT assay; assay type: functional, cell-based
PBL [26] = experiment: Cytotoxicity against human PBL cells after 72 hrs by MTT assay; assay type: cell-based; outline: as §5

COC(=O)c1sc2cc(OC)ccc2c1Nc1cc(OC)c(OC)c(OC)c1
Activity (HeLa [1]): inactive
Activity (Jurkat [2]): Dose-dependent effect
Activity (HeLa [3]): Active
IC50 [4]: 0.4 nM
Activity (HeLa [5]): tde
IC50 (PBL [6]): > 10 µM
Activity (Jurkat [7]): >80%
IC50 (CCRF-CEM): 3.2 nM
Activity (HeLa [8]): Active
Activity (HeLa [9]): Active
inhibition (Bos taurus): 98%
selectivity ratio [10]: 2000
IC50 [11]: 2.1 nM
Activity (HeLa [12]): Dose-dependent effect
Activity (HT-29 [13]): Active
Activity (HeLa [14]): Active
IC50 [15]: 880 nM
Activity (HeLa [16]): Active
Activity (HeLa [17]): >80%
Activity (HT-29 [18]): Dose-dependent effect
Activity (HT-29 [19]): >80%
Activity (HeLa [20]): Active
Activity (Jurkat [21]): Active
Ratio IC50 (HT-29 [22]): 2
Ratio IC50 (HeLa [23]): 2
IC50 [24]: 12.6 nM
IC50 (HeLa [25]): 0.28 nM
IC50 (PBL [26]): > 10 µM
